Data published in ChEMBL document CHEMBL3872250, “Structure-activity and in vivo evaluation of a novel lipoprotein lipase (LPL) activator” (Bioorg Med Chem Lett, 2017).
Calls of active or inactive are those of the source. The calls are words filed in the database; no cut-off is given here.

Legend:
[1] = biological target: T1, Lipoprotein lipase (Bos taurus) (UniProt P11151); test: Activation of bovine recombinant lipoprotein lipase at 100 uM using p-Nitrophenyl butyrate as substrate by HTS assay
T1 sequence (whole entry): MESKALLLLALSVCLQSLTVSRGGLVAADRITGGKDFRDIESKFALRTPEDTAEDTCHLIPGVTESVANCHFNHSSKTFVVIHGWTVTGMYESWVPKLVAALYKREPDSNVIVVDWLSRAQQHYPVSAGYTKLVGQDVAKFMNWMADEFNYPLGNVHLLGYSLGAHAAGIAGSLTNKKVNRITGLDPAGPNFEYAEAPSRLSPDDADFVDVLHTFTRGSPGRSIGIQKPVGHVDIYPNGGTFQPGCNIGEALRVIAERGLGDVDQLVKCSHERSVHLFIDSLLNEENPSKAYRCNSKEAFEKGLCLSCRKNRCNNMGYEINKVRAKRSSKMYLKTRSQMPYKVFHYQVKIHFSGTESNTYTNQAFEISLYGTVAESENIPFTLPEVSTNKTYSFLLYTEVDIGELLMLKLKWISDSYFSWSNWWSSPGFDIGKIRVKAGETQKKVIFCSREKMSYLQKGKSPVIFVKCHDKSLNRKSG
In short: (§1)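 Recombinant LPL screened at 100 µM in a 384-well format with p-nitrophenyl butyrate as substrate. […] release was read as absorbance at 405 nm, and activity was expressed as fold change in absorbance.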

[2] = biological target: T1, Lipoprotein lipase (Bos taurus); test: Inhibition of bovine recombinant lipoprotein lipase at 100 uM using p-Nitrophenyl butyrate as substrate by HTS assay; in short: as §1
Rattus norvegicus = test: In vivo activation of lipoprotein lipase in STZ-induced diabetes rat model relative to control; format: functional
Mus musculus [3] = test: Hepatoprotective activity against high fat diet fed C57BL/6 mouse liver assessed as increase in LC3 level at 10 mg/kg, ip administered daily on last week of 4 months study until end; format: functional, organism-based
In short: (§2)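 Mice on a high-fat diet for four months were dosed at 10 mg/kg for seven days. Hepatic protein levels of SIRT1 or LC3 were then measured. n = 5 mice; significance at P<0.05.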

[4] = biological target: T1, Lipoprotein lipase (Bos taurus); test: Activation of bovine recombinant lipoprotein lipase at 100 uM using p-Nitrophenyl butyrate as substrate by HTS assay relative to NO-1886; in short: as §1
Mus musculus [5] = test: Toxicity in high fat diet fed C57BL/6 mouse liver assessed as morphological changes at 10 mg/kg, ip administered daily on last week of 4 months study until end by hematoxylin and eosin staining based assay; format: organism-based; conditions: in vivo, 2922 h
In short: (§3)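 After four months of high-fat diet with 10 mg/kg i.p. dosing over the final week, livers were examined by gross morphology and size. Sections were stained with hematoxylin and eosin and viewed at 20X to assess lipid accumulation.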

Mus musculus [6] = test: Hepatoprotective activity against high fat diet fed C57BL/6 mouse liver assessed as increase in SIRT1 level at 10 mg/kg, ip administered daily on last week of 4 months study until end; format: functional, organism-based; in short: as §2
Mus musculus [7] = test: Reduction in serum triglycerides level in high fat diet fed C57BL/6 mouse at 10 mg/kg, ip administered daily on last week of 4 months study until end; format: functional, organism-based
In short: (§4)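 Serum triglycerides and cholesterol measured with commercial kits after sacrifice. Mice had four months of high-fat diet, with 10 mg/kg i.p. given in the last week. Mean ± SE, n = 3.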

Mus musculus [8] = test: Reduction in serum cholesterol level in high fat diet fed C57BL/6 mouse at 10 mg/kg, ip administered daily on last week of 4 months study until end; format: functional, organism-based; in short: as §4
Mus musculus [9] = test: In vivo activation of lipoprotein lipase in high fat diet fed C57BL/6 mouse at 10 mg/kg, ip administered daily on last week of 4 months study until end by fluorescence assay; format: functional, organism-based
Mus musculus [10] = test: In vivo activation of lipoprotein lipase in high fat diet fed C57BL/6 mouse assessed as reduction in body weight at 1 to 10 mg/kg, ip administered daily on last week of 4 months study until end; format: functional, organism-based
In short: (§5)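 Mice fed a high-fat diet (60% kcal from fat) for four months, with daily i.p. dosing at 10 mg/kg during the final week. A dose-response at 1, 5 and 10 mg/kg was used to select the dose. Body weight, total body fat and lean mass were measured by EchoMRI before sacrifice. Mean ± S.D., n = 4.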

Mus musculus [11] = test: In vivo activation of lipoprotein lipase in high fat diet fed C57BL/6 mouse assessed as reduction in total body fat content at 1 to 10 mg/kg, ip administered daily on last week of 4 months study until end; format: functional, organism-based; in short: as §5
Mus musculus [12] = test: Reduction in lipid accumulation in high fat diet fed C57BL/6 mouse liver at 10 mg/kg, ip administered daily on last week of 4 months study until end by hematoxylin and eosin staining based assay; format: functional, organism-based; in short: as §3
[13] = substrate: CC1(C)CC1(C(=O)NCCCn1ccnc1)c1ccc(F)cc1; test: Binding affinity to bovine recombinant lipoprotein lipase assessed as Km for substrate using p-Nitrophenyl butyrate as substrate by Lineweaver-Burk plot analysis (reference value: 8.15 mM); conditions: Bos taurus

**Q.** For `CC1(C)CC1(C(=O)NCCCCN1CCOCC1)c1ccc(F)cc1` (configuration not stated), which Activity [1] is on record?
**A.** Active

**Q.** `CC1(C)CC1(C(=O)NCCNc1cccnc1)c1ccc(F)cc1` (configuration not stated) was tested. Which inhibition [2] did it give?
**A.** Active

**Q.** For `O=C(Cc1ccc(Cl)cc1)NCCCn1ccnc1`, which Activity [1] is on record?
**A.** Active

**Q.** `CC1(C)CC1(C(=O)NCCCc1csc(N)n1)c1ccc(F)cc1` (configuration not stated) was tested. Which inhibition [2] did it give?
**A.** Active

**Q.** `O=C(Cc1ccc(S)cc1)NCCCn1ccnc1` was tested. Which inhibition [2] did it give?
**A.** Active

**Q.** For `O=C(Cc1ccccc1)NCCCn1ccnc1`, which Activity [1] is on record?
**A.** Active

**Q.** How did the Activity [1] turn out when `O=C(Cc1ccc(F)cc1)NCCCn1ccnc1` was run?
**A.** Active

**Q.** How did the Activity (Rattus norvegicus) turn out when `CCOP(=O)(Cc1ccc(C(=O)Nc2ccc(Br)cc2C#N)cc1)OCC` [IBROLIPIM] was run?
**A.** 59%

**Q.** How did the Activity (Mus musculus [3]) turn out when `CC1(C)CC1(C(=O)NCCCn1ccnc1)c1ccc(F)cc1` (configuration not stated) was run?
**A.** Active

**Q.** And the fold change (FC) [4]?
**A.** 2

**Q.** What about the Activity (Mus musculus [5]) of the same molecule?
**A.** Non-Toxic

**Q.** What about the Activity [1] of the same molecule?
**A.** Active

**Q.** And the Activity (Mus musculus [6])?
**A.** Active

**Q.** What about the Activity (Mus musculus [7]) of the same molecule?
**A.** Active

**Q.** And the Activity (Mus musculus [8])?
**A.** Active

**Q.** What about the Activity (Mus musculus [9]) of the same molecule?
**A.** Active

**Q.** And the Activity (Mus musculus [10])?
**A.** Active

**Q.** What about the Activity (Mus musculus [11]) of the same molecule?
**A.** Active

**Q.** And the Activity (Mus musculus [12])?
**A.** Active

**Q.** With `O=C(Cc1ccc(O)cc1)NCCCn1ccnc1` as the molecule, how does the inhibition [2] read?
**A.** Active

**Q.** With `Cc1cccnc1CN1CCN(C(=O)C2(c3ccc(F)cc3)CC2(C)C)CC1` (configuration not stated) as the molecule, how does the inhibition [2] read?
**A.** Active

B1: Lipoprotein lipase (Bos taurus), P11151 (protein)
chain: T1 sequence (whole entry)
**Q.** For B1, which Km [13] is on record?
**A.** 648 µM
